Reference: ChEMBL document CHEMBL5107946, “SF5- and SCF3-substituted tetrahydroquinoline compounds as potent bactericidal agents against multidrug-resistant persister Gram-positive bacteria” (RSC Med Chem, 2021)
Values after ≈ are worked out from the molar mass of the structure shown. Active and inactive are the calls of the source.

Legend:
[1] = system: Staphylococcus aureus; assay: Antibacterial activity against Staphylococcus aureus ATCC 25923 assessed as bacterial growth inhibition at 16 ug/ml incubated for 18 to 20 hrs by CLSI based broth microdilution assay; type: functional, organism-based; conditions: dose 16.0 µg/ml, time 18-20 hrs
Method in brief: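 Single-concentration screen at 16 μg mL−1 final. Overnight TSB culture was diluted 1:1000 in cation-adjusted MHB and grown to early exponential phase. 1 mL of culture was added to compound in glass tubes and incubated overnight at 37 °C. OD600 was read and normalized to the DMSO control after subtracting medium-only OD.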

[2] = system: Staphylococcus aureus; assay: Antibacterial activity against Staphylococcus aureus ATCC 25923 assessed as bacterial growth inhibition incubated for 18 to 20 hrs by CLSI based broth microdilution assay; type: functional; conditions: time 18-20 hrs
Method in brief: (§1)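 CLSI broth microdilution; compounds and control antibiotics made up at 10 mg mL−1 in DMSO (stock), serially diluted 1:2 across the plate. Inoculum adjusted to 0.5 McFarland, then diluted 1:100 into wells. Plates incubated static at 37 °C for 18–20 h before MIC read.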

[3] = system: Staphylococcus aureus; assay: Antibacterial activity against methicillin-resistant Staphylococcus aureus ST1312 (ARLG 1649) assessed as bacterial growth inhibition incubated for 18 to 20 hrs by CLSI based broth microdilution assay; type: functional; conditions: time 18-20 hrs; method in brief: as §1
[4] = system: Staphylococcus aureus; assay: Antibacterial activity against methicillin-resistant Staphylococcus aureus ST239 (ARLG 1663) assessed as bacterial growth inhibition incubated for 18 to 20 hrs by CLSI based broth microdilution assay; type: functional; conditions: time 18-20 hrs; method in brief: as §1
[5] = system: Staphylococcus aureus; assay: Antibacterial activity against methicillin-resistant Staphylococcus aureus ST239 (ARLG 1644) assessed as bacterial growth inhibition incubated for 18 to 20 hrs by CLSI based broth microdilution assay; type: functional; conditions: time 18-20 hrs; method in brief: as §1
[6] = system: Staphylococcus aureus; assay: Antibacterial activity against methicillin-resistant Staphylococcus aureus ST239 (ARLG 1665) assessed as bacterial growth inhibition incubated for 18 to 20 hrs by CLSI based broth microdilution assay; type: functional; conditions: time 18-20 hrs; method in brief: as §1
[7] = system: Enterococcus faecalis; assay: Antibacterial activity against Enterococcus faecalis ATCC 29212 assessed as bacterial growth inhibition incubated for 18 to 20 hrs by CLSI based broth microdilution assay; type: functional; conditions: time 18-20 hrs; method in brief: as §1
[8] = system: Enterococcus faecium; assay: Antibacterial activity against vancomycin-resistant Enterococcus faecium ATCC 700221 assessed as bacterial growth inhibition incubated for 18 to 20 hrs by CLSI based broth microdilution assay
[9] = system: Listeria monocytogenes; assay: Antibacterial activity against Listeria monocytogenes ATCC 19115 assessed as bacterial growth inhibition incubated for 18 to 20 hrs by CLSI based broth microdilution assay; type: functional; conditions: time 18-20 hrs
Method in brief: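 MIC by CLSI broth microdilution. Compounds were made as 10 mg mL−1 DMSO stocks and serially diluted 1:2. Inoculum was set to 0.5 McFarland and diluted 1:100 into the wells. Plates were incubated static at 37 °C for 18–20 h before reading the MIC.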

[10] = system: Enterococcus faecalis; assay: Antibacterial activity against vancomycin-resistant Enterococcus faecalis ATCC 51575 assessed as bacterial growth inhibition incubated for 18 to 20 hrs by CLSI based broth microdilution assay; type: functional; conditions: time 18-20 hrs; method in brief: as §1
[11] = system: Staphylococcus aureus; assay: Antibacterial activity against methicillin-resistant Staphylococcus aureus ATCC 33592 assessed as bacterial growth inhibition incubated for 18 to 20 hrs by CLSI based broth microdilution assay; type: functional; conditions: time 18-20 hrs; method in brief: as §1
[12] = system: Staphylococcus aureus; assay: Antibacterial activity against methicillin-resistant Staphylococcus aureus USA300 assessed as bacterial growth inhibition incubated for 18 to 20 hrs by CLSI based broth microdilution assay; type: functional; conditions: time 18-20 hrs; method in brief: as §1
[13] = system: Staphylococcus aureus; assay: Antibacterial activity against methicillin-resistant Staphylococcus aureus ATCC 33592 assessed as fold increase in MIC incubated for 30 days by resistance development based broth microdilution assay; type: functional; conditions: time 30 day
Method in brief: (§2)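 Multi-step resistance selection over 30 days. MIC determined first. Each day, 5 μL from the turbid well just below the MIC was diluted 1:1000 in CA-MHB and used as inoculum for the next broth microdilution MIC. Resistance defined as a rise of more than four-fold over the starting MIC.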

[14] = system: Cell membrane; assay: Induction of cell membrane disruption in persister Staphylococcus aureus ATCC 25923 at 32 ug/ml incubated for 6 hrs by scanning electron microscopy; conditions: dose 32.0 µg/ml
[15] = system: Cell membrane; assay: Induction of cell membrane permeability in Staphylococcus aureus ATCC 25923 at 4 ug/ml by DiOC2 dye based flow cytometry assay; conditions: dose 4.0 µg/ml
Method in brief: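 Flow cytometry on S. aureus ATCC 25923 grown in TSB to exponential phase (OD600 0.2–0.3), then treated. Cells were washed twice in PBS and resuspended in buffer. To-PRO 3 iodide (red) and DiOC2 (green) were added and samples analysed immediately. The red/green ratio was used as the permeabilization readout, with bithionol 4 μg mL−1 as positive control.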

[16] = system: Enterococcus faecium; assay: Bactericidal activity against vancomycin-resistant Enterococcus faecium ATCC 700221 assessed as reduction in colony forming unit incubated for 20 hrs; conditions: ATCC 700221, 20 h
[17] = system: Staphylococcus aureus; assay: Bactericidal activity against Staphylococcus aureus ATCC 25923 assessed as reduction in colony forming unit incubated for 20 hrs; type: functional
Method in brief: (§3)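 Follows the broth microdilution MIC plate. 4 μL taken from each well without growth, spotted in duplicate on tryptic soy agar and incubated static at 37 °C for 20 h. MBC taken as the concentration giving 99.9% reduction in CFU.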

[18] = system: Enterococcus faecalis; assay: Bactericidal activity against Enterococcus faecalis ATCC 29212 assessed as reduction in colony forming unit incubated for 20 hrs; type: functional; method in brief: as §3
[19] = system: Staphylococcus aureus; assay: Bactericidal activity against methicillin-resistant Staphylococcus aureus USA300 assessed as reduction in colony forming unit incubated for 20 hrs; type: functional; method in brief: as §3
[20] = system: Enterococcus faecalis; assay: Bactericidal activity against vancomycin-resistant Enterococcus faecalis ATCC 51575 assessed as reduction in colony forming unit incubated for 20 hrs; type: functional; method in brief: as §3
[21] = system: Staphylococcus aureus; assay: Bactericidal activity against methicillin-resistant Staphylococcus aureus ATCC 33592 assessed as reduction in colony forming unit incubated for 20 hrs; type: functional; method in brief: as §3
[22] = system: Staphylococcus aureus; assay: Antibacterial activity against methicillin-resistant Staphylococcus aureus USA300 assessed as fold increase in MIC incubated for 30 days by resistance development based broth microdilution assay; type: functional; conditions: time 30 day; method in brief: as §2

FC(F)(F)c1n[nH]cc1[C@@H]1Nc2ccccc2[C@H]2[C@@H]3CC[C@@H](C3)[C@H]21
Activity [1]: Active

FS(F)(F)(F)(F)c1ccc2c(c1)[C@H]1[C@@H]3CC[C@@H](C3)[C@H]1[C@H](c1cn[nH]c1)N2
Activity [1]: Active | MIC [2]: 16 µg/mL (≈ 40.9 µM)

Cc1onc(-c2ccccc2)c1C(=O)N[C@@H]1C(=O)N2[C@@H]1SC(C)(C)[C@@H]2C(=O)O [OXACILLIN]
MIC [3]: 256 µg/mL (≈ 638 µM) | MIC [4]: 256 µg/mL (≈ 638 µM) | MIC [5]: 512 µg/mL (≈ 1280 µM) | MIC [6]: 512 µg/mL (≈ 1280 µM)

FC(F)(F)Sc1ccc2c(c1)[C@H]1[C@@H]3CC[C@@H](C3)[C@H]1[C@H](c1c[nH]nc1C(F)(F)F)N2
MIC [7]: 8 µg/mL (≈ 18.5 µM) | Activity [1]: Active | MIC [8]: 4 µg/mL (≈ 9.23 µM) | MIC [9]: 4 µg/mL (≈ 9.23 µM) | MIC [10]: 8 µg/mL (≈ 18.5 µM) | MIC [11]: 2 µg/mL (≈ 4.61 µM) | MIC [2]: 4 µg/mL (≈ 9.23 µM) | MIC [12]: 4 µg/mL (≈ 9.23 µM)

CC(C)Oc1ccc2c(c1)[C@H]1[C@@H]3CC[C@@H](C3)[C@H]1[C@H](c1c[nH]nc1C(F)(F)F)N2
Activity [1]: Active

FS(F)(F)(F)(F)c1ccc2c(c1)[C@H]1[C@@H]3CC[C@@H](C3)[C@H]1[C@H](c1c[nH]cn1)N2
Activity [1]: Active | MIC [2]: 8 µg/mL (≈ 20.4 µM)

FC(F)Oc1ccc2c(c1)[C@H]1[C@@H]3CC[C@@H](C3)[C@H]1[C@H](c1c[nH]nc1C(F)(F)F)N2
Activity [1]: Active

C/C(=C\C(=O)OCCCCCCCCC(=O)O)C[C@@H]1OC[C@H](C[C@@H]2O[C@H]2[C@@H](C)[C@H](C)O)[C@@H](O)[C@H]1O [MUPIROCIN]
fold change (FC) [13]: >250

Oc1c(Cl)cc(Cl)cc1Sc1cc(Cl)cc(Cl)c1O
Activity [14]: Active | Activity [15]: Active

O=C(O)c1ccc([C@@H]2Nc3ccc(S(F)(F)(F)(F)F)cc3[C@H]3[C@@H]4CC[C@@H](C4)[C@H]32)cc1
MIC [7]: 4 µg/mL (≈ 8.98 µM) | Activity [1]: Active | MIC [8]: 4 µg/mL (≈ 8.98 µM) | MIC [9]: 4 µg/mL (≈ 8.98 µM) | MIC [10]: 4 µg/mL (≈ 8.98 µM) | MIC [11]: 4 µg/mL (≈ 8.98 µM) | MIC [2]: 4 µg/mL (≈ 8.98 µM) | MIC [12]: 16 µg/mL (≈ 35.9 µM)

FC(F)(F)c1n[nH]cc1-c1nc2ccc(S(F)(F)(F)(F)F)cc2c2c1[C@H]1CC[C@@H]2C1
MIC [7]: 8 µg/mL (≈ 17.6 µM) | Activity [1]: Active | MIC [8]: 8 µg/mL (≈ 17.6 µM) | MIC [9]: 8 µg/mL (≈ 17.6 µM) | MIC [10]: 8 µg/mL (≈ 17.6 µM) | MIC [11]: 8 µg/mL (≈ 17.6 µM) | MIC [2]: 4 µg/mL (≈ 8.78 µM) | MIC [12]: 8 µg/mL (≈ 17.6 µM)

CC(=O)NC[C@H]1CN(c2ccc(N3CCOCC3)c(F)c2)C(=O)O1 [LINEZOLID]
MBC [16]: > 128 µg/mL | MBC [17]: 64 µg/mL (≈ 190 µM) | MIC [9]: 2 µg/mL (≈ 5.93 µM) | MBC [18]: 64 µg/mL (≈ 190 µM) | MBC [19]: 64 µg/mL (≈ 190 µM) | MBC [20]: > 128 µg/mL | MBC [21]: 64 µg/mL (≈ 190 µM)

CN[C@H](CC(C)C)C(=O)N[C@H]1C(=O)N[C@@H](CC(N)=O)C(=O)N[C@H]2C(=O)N[C@H]3C(=O)N[C@H](C(=O)N[C@H](C(=O)O)c4cc(O)cc(O)c4-c4cc3ccc4O)[C@H](O)c3ccc(c(Cl)c3)Oc3cc2cc(c3O[C@@H]2O[C@H](CO)[C@@H](O)[C@H](O)[C@H]2O[C@H]2C[C@](C)(N)[C@H](O)[C@H](C)O2)Oc2ccc(cc2Cl)[C@H]1O [VANCOMYCIN]
MIC [7]: 2 µg/mL (≈ 1.38 µM) | MBC [16]: > 128 µg/mL | MBC [17]: 2 µg/mL (≈ 1.38 µM) | MIC [8]: > 128 µg/mL | MIC [9]: 1 µg/mL (≈ 0.69 µM) | MBC [18]: 2 µg/mL (≈ 1.38 µM) | MBC [19]: 2 µg/mL (≈ 1.38 µM) | MIC [10]: > 128 µg/mL | MBC [20]: > 128 µg/mL | MBC [21]: 2 µg/mL (≈ 1.38 µM)

FC(F)(F)c1ccc2c(c1)N[C@@H](c1c[nH]nc1C(F)(F)F)[C@@H]1[C@H]3CC[C@H](C3)[C@H]21
MIC [7]: 8 µg/mL (≈ 19.9 µM) | Activity [1]: Active | MIC [8]: 8 µg/mL (≈ 19.9 µM) | MIC [9]: 8 µg/mL (≈ 19.9 µM) | MIC [10]: 8 µg/mL (≈ 19.9 µM) | MIC [11]: 8 µg/mL (≈ 19.9 µM) | MIC [2]: 4 µg/mL (≈ 9.97 µM) | MIC [12]: 8 µg/mL (≈ 19.9 µM)

FC(F)(F)Oc1ccc2c(c1)[C@H]1[C@@H]3CC[C@@H](C3)[C@H]1[C@H](c1c[nH]nc1C(F)(F)F)N2
MIC [7]: 8 µg/mL (≈ 19.2 µM) | Activity [1]: Active | MIC [8]: 4 µg/mL (≈ 9.58 µM) | MIC [9]: 4 µg/mL (≈ 9.58 µM) | MIC [10]: 8 µg/mL (≈ 19.2 µM) | MIC [11]: 4 µg/mL (≈ 9.58 µM) | MIC [2]: 4 µg/mL (≈ 9.58 µM) | MIC [12]: 8 µg/mL (≈ 19.2 µM)

Fc1ccc2c(c1)[C@H]1[C@@H]3CC[C@@H](C3)[C@H]1[C@H](c1c[nH]nc1C(F)(F)F)N2
Activity [1]: Active

O=C(O)c1cn(C2CC2)c2cc(N3CCNCC3)c(F)cc2c1=O [CIPROFLOXACIN]
fold change (FC) [13]: 64 | fold change (FC) [22]: 16
